Test results taken from publication PMC2904523 (Journal of medicinal chemistry, 2010).

What was measured:
[1] = system: HIV-1 IIIB; test: HIV growth inhibition assay in H9 lymphocytes; conditions: for EC50 (concentration that causes 50% inhibition of HIV-1 IIIB replication): HIV-1 IIIB in H9 cells, Panacos, average of three independent assays; for selectivity ratio at 6 days: human, SI (selective index) = CC50/EC50, HIV-1 IIIB in H9 cells
[2] = system: RT of HIV-1DH012 (lysate); test: RT enzymatic inhibition; format: biochemical; conditions: RT from HIV-1DH012 lysate; Figure 3; average of three assays
Method in brief: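 Reverse transcriptase came from a lysate of HIV-1DH012, a primary viral isolate. Enzyme activity was measured at various test compound concentrations with a commercial colorimetric HIV-1 RT kit, following the manufacturer's protocol. Each value is the average of three independent assays.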

| Compound | EC50 (concentration that causes 50% inhibition of HIV-1 IIIB replication) [1] | selectivity ratio at 6 days [1] | RT inhibition activity [2] |
| --- | --- | --- | --- |
| Cc1cccc(C)c1Oc1cc(Nc2ccc(C#N)cc2)c([N+](=O)[O-])cc1[N+](=O)[O-] [Compound 20, N-(4′-Cyanophenyl)-5-(2″,6″-dimethylphenoxy)-2,4-dinitroaniline] | sub-micromolar level | 113 to 313 |  |
| Cc1cc(Br)cc(C)c1Oc1cc(Nc2ccc(C#N)cc2)c([N+](=O)[O-])cc1[N+](=O)[O-] [Compound 19, 5-(4″-Bromo-2″,6″-dimethylphenoxy)-N-(4′-cyanophenyl)-2,4-dinitrsoaniline] | sub-micromolar level |  |  |
| Cc1cc(C#N)cc(C)c1Oc1cc(Nc2ccc(C#N)cc2)c(N)cc1[N+](=O)[O-] [Compound 37, 5-(4″-Cyano-2″,6″-dimethylphenoxy)-N^1-(4′-cyanophenyl)-4-nitrobenzene-1,2-diamine] |  |  | potently inhibited RT activity |
| Cc1cc(Br)cc(C)c1Oc1ccc([N+](=O)[O-])c(Nc2ccc(C#N)cc2)c1 [Compound 24, 5-(4″-Bromo-2″,6″-dimethylphenoxy)-N-(4′-cyanophenyl)-2-nitroaniline] | sub-micromolar level | 113 to 313 |  |
| Cc1cc(C#N)cc(C)c1Oc1nc(Nc2ccc(C#N)cc2)nc(N)c1Br [Compound 4, etravirine, reference compound] |  |  | potently inhibited RT activity |
| Cc1cc(C)c(Oc2cc(Nc3ccc(C#N)cc3)c([N+](=O)[O-])cc2[N+](=O)[O-])c(C)c1 [Compound 22, N-(4′-Cyanophenyl)-2,4-dinitro-5-(2″,4″,6″-trimethylphenoxy)aniline] | sub-micromolar level | 113 to 313 |  |
| Cc1cc(C#N)cc(C)c1Oc1cc(Nc2ccc(C#N)cc2)c(N)cc1N [Compound 34, 5-(4″-Cyano-2″,6″-dimethylphenoxy)-N^1-(4′-cyanophenyl)benzene-1,2,4-triamine] |  |  | potently inhibited RT activity |
| Cc1cc(C#N)cc(C)c1Oc1ccc([N+](=O)[O-])c(Nc2ccc(C#N)cc2)c1 [Compound 26, 5-(4″-Cyano-2″,6″-dimethylphenoxy)-N-(4′-cyanophenyl)-2-nitroaniline] | sub-micromolar level |  |  |
| Cc1cc(Br)cc(C)c1Oc1cc(Nc2ccc(C#N)cc2)c(N)cc1[N+](=O)[O-] [Compound 36, 5-(4″-Bromo-2″,6″-dimethylphenoxy)-N^1-(4′-cyanophenyl)-4-nitrobenzene-1,2-diamine] |  | > 2800 |  |
| Cc1cc(Br)cc(C)c1Oc1cc(Nc2ccc(C#N)cc2)c(N)cc1N [Compound 32, 5-(4″-Bromo-2″,6″-dimethylphenoxy)-N^1-(4′-cyanophenyl)benzene-1,2,4-triamine] | sub-micromolar level |  |  |
